Columns and labels:
[1] = system: A549; experiment: In vitro concentration required to inhibit the TNF-alpha-induced RANTES production in A549 human lung epithelium cell line; format: functional, cell-based
How it was run: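 A549 human lung epithelial cells grown in D-MEM with 10% FCS, penicillin/streptomycin and 2 mM glutamine. Cells (4×10⁴/well) pretreated 1 h with compound or vehicle (0.1% DMSO), then stimulated with 100 ng/mL TNF-α for 24 h. RANTES in supernatants measured by quantitative sandwich fluorescent immunoassay.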

[2] = molecular target: T1, Inhibitor of nuclear factor kappa-B kinase subunit beta (Homo sapiens, UniProt O14920); experiment: In vitro inhibitory concentration required against recombinant human IkB kinase beta (IKK-beta)
T1 sequence (O14920 whole entry): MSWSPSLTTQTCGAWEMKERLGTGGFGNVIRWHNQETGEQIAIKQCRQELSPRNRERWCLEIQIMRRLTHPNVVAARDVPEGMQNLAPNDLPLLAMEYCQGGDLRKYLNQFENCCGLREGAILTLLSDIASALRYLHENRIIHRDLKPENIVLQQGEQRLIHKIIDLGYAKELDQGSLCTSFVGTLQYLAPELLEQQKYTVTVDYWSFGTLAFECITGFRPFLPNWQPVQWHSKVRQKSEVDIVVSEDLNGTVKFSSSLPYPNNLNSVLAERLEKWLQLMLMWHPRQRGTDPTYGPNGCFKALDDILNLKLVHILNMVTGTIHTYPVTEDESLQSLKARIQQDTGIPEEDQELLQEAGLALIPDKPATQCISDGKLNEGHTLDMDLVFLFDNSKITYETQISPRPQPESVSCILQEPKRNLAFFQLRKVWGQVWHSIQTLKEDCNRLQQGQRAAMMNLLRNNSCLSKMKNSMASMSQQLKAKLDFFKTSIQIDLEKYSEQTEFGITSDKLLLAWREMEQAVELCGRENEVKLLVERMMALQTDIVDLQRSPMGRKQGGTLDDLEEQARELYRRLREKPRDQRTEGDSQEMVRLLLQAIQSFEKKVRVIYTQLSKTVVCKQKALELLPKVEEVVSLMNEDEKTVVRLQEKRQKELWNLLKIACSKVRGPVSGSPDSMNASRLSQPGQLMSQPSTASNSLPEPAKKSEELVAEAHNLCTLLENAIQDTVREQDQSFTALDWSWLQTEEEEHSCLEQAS
How it was run: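 Recombinant His-tagged human IKK-β from baculovirus-infected insect cells, final […], with biotinylated GST-IκBα(1-54) substrate (final 0.2) in Tris-HCl pH 7.6 buffer with MgCl₂, DTT, Na₃VO₄ and BSA; DMSO final 0.25%. Started with ATP plus [γ-³³P]ATP, 2 h at rt, stopped with EDTA. Substrate captured on streptavidin plates, washed, counted by scintillation.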

[3] = system: HEK293; experiment: In vitro inhibition of NF-kappaB-Luciferase in HEK293 cell line; format: functional, cell-based; settings: Homo sapiens
[4] = system: PBMC; experiment: In vitro inhibition TNF-alpha release in human Peripheral blood mononuclear cells (PBMC); format: functional, cell-based
[5] = molecular target: T2, Inhibitor of nuclear factor kappa-B kinase subunit alpha (Homo sapiens, UniProt O15111); experiment: Inhibition of human IKK-alpha
T2 sequence (O15111 whole entry): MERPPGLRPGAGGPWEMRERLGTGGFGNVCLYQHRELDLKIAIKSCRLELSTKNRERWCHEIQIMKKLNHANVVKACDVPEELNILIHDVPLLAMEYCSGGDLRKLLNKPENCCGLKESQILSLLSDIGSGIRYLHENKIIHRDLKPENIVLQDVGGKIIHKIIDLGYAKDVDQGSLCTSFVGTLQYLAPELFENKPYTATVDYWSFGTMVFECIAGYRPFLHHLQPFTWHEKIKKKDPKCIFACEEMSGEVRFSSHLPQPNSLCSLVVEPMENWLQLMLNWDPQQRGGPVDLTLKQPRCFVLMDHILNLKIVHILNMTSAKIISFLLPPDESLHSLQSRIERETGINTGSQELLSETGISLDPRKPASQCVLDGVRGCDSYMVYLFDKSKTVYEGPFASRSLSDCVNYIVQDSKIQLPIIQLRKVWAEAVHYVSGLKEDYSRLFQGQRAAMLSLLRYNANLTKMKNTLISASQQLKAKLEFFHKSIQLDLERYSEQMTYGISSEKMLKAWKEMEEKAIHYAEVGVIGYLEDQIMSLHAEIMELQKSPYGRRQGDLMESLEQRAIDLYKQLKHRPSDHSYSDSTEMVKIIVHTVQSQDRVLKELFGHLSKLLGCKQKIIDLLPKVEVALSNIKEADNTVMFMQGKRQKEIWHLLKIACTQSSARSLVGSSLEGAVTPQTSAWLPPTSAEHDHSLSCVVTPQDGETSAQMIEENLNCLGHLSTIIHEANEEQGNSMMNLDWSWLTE

[6] = molecular target: T3, Dual specificity mitogen-activated protein kinase kinase 4 (Homo sapiens, UniProt P45985); experiment: Inhibition of human mitogen-activated protein kinase kinase 4 (MKK4)
T3 sequence (P45985 whole entry): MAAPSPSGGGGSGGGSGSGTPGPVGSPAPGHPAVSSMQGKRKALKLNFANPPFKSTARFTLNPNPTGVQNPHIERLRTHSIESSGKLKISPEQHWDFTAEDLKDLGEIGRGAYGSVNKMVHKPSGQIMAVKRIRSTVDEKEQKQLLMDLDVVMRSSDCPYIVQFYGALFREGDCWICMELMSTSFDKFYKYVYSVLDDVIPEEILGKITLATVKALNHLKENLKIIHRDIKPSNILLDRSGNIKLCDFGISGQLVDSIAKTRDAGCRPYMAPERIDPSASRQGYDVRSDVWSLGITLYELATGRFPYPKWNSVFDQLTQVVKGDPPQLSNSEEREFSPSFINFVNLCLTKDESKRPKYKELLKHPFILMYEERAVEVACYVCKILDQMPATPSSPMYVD

[7] = system: Mus musculus; experiment: In vivo LPS-induced TNF-alpha production in mice after oral administration (60 min pretreatment); format: functional
How it was run: (§1)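 Eight-week-old female BALB/c mice given 200 (per mouse) LPS ip in saline. Compound dosed ip 30 min before LPS, or po in 10% cremophor/saline 60 min before. Blood taken under pentobarbital anaesthesia 90 min after LPS. Plasma TNFα measured by ELISA; mean of 5 mice per group used to calculate percent reduction versus LPS controls; ED₅₀ reported.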

[8] = species: Mus musculus; experiment: In vitro inhibition of IgE in mouse B-cells; format: functional, cell-based
[9] = system: Mus musculus; experiment: In vivo LPS-induced TNF-alpha production in mice after ip administration (30 min pretreatment); format: functional; how it was run: as §1
[10] = molecular target: Tyrosine-protein kinase SYK (Homo sapiens, UniProt P43405); experiment: Inhibition of human Syk
[11] = system: Jurkat; experiment: In vitro inhibition of anti-CD3/anti-CD28-I induced IL-2 release in Jurkat T-cells; format: functional, cell-based; settings: Homo sapiens
[12] = molecular target: T2, Inhibitor of nuclear factor kappa-B kinase subunit alpha; experiment: Inhibition of human IKK-alpha kinase

Compound | IC50 [1] [µM] | IC50 [2] [µM] | also measured
N#Cc1c(-c2cccc(NC(=O)C(N)CC(=O)O)c2)cc(-c2ccccc2O)nc1N (stereo not drawn) | 15 | 0.6 | 
N#Cc1c(-c2ccc(NC(=O)CCN3CCCCC3)cc2)cc(-c2ccccc2O)nc1N | > 50 | 1 | 
Cc1cccc(O)c1-c1cc(-c2cccc(NC(=O)C(O)CCC(=O)O)c2)c(C#N)c(N)n1 (stereo not drawn) | > 50 | > 20 | 
COc1cccc(O)c1-c1cc(-c2cccc(NC(=O)C(O)CCC(=O)O)c2)c(C#N)c(N)n1 (stereo not drawn) | > 50 | 2 | 
N#Cc1c(-c2cccc(NC(=O)CCN3CCCCC3)c2)cc(-c2ccccc2O)nc1N | 7 | 0.6 | IC50 [6]: > 20 µM; ED50 [7]: 2 mg/kg; ED50 [9]: < 0.03 mg/kg; IC50 [10]: > 20 µM; IC50 [12]: 20 µM
COc1ccc(O)c(-c2cc(-c3cccc(NC(=O)C(O)CCC(=O)O)c3)c(C#N)c(N)n2)c1 (stereo not drawn) | > 50 | 5.3 | 
N#Cc1c(-c2cccc(C(=O)NCCN3CCCCC3)c2)cc(-c2ccccc2O)nc1N | 15 | 1.8 | 
N#Cc1c(-c2cccc(NC(=O)C(O)CCC(=O)O)c2)cc(-c2cc(Cl)ccc2O)nc1N (stereo not drawn) | > 50 | 5.5 | 
N#Cc1c(-c2cccc(NC(=O)CN3CCCCC3)c2)cc(-c2ccccc2O)nc1N | 15 | 3 | 
N#Cc1c(-c2cccc(NC(=O)CC(N)C(=O)O)c2)cc(-c2ccccc2O)nc1N (stereo not drawn) | 35 | 0.6 | 
N#Cc1c(-c2ccc([N+](=O)[O-])cc2)cc(-c2ccccc2O)nc1N | > 50 | > 20 | 
N#Cc1c(-c2ccc(C(=O)O)cc2)cc(-c2ccccc2O)nc1N | > 50 | 0.7 | 
CN(C)c1ccc(-c2cc(-c3ccccc3O)nc(N)c2C#N)cc1 | > 50 | > 20 | 
N#Cc1c(-c2cccc(NC(=O)C(O)CCC(=O)O)c2)cc(-c2ccc(O)cc2)nc1N (stereo not drawn) | > 50 | > 20 | 
N#Cc1c(-c2ccccc2C(=O)O)cc(-c2ccccc2O)nc1N | > 50 | 0.7 | 
N#Cc1c(-c2ccccc2C(=O)NCCN2CCCCC2)cc(-c2ccccc2O)nc1N | 6 | 0.5 | 
N#Cc1c(-c2cccc(C(=O)O)c2)cc(-c2ccccc2O)nc1N | > 50 | 2.5 | 
CC(=O)Nc1nc(-c2ccccc2O)cc(-c2cccc(NC(=O)CCN3CCCCC3)c2)c1C#N | 30 | 15 | 
Cl.N#Cc1c(-c2ccc(N3CCCC3)c(NC(=O)CCN3CCCCC3)c2)cc(-c2ccccc2O)nc1N | 0.8 | 1 | ED50 [7]: 10.1 mg/kg; ED50 [9]: 0.8 mg/kg
CN(C)c1ccc(-c2cc(-c3ccccc3O)nc(N)c2C#N)cc1NC(=O)CCN1CCCCC1.Cl | 8 | 0.8 | ED50 [9]: 0.6 mg/kg
N#Cc1c(-c2cccc(NC(=O)CCN3CCCCC3)c2)cc(-c2cccc(O)c2)nc1N | 10 | > 20 | 
N#Cc1c(-c2cccc(NC(=O)CCN3CCCCC3)c2)cc(-c2ccccc2O)nc1O | > 50 | > 20 | 
CCN(CC)c1nc(-c2ccccc2O)cc(-c2cccc(NC(=O)CCN3CCCCC3)c2)c1C#N |  | > 20 | 
N#Cc1c(-c2ccc(N3CCCCC3)c(NC(=O)CCN3CCCCC3)c2)cc(-c2ccccc2O)nc1N | 5 | 2.5 | 

Now from value to compound, other results behind:

IC50 [1] [µM] | IC50 [2] [µM] | Compound | also measured
> 50 | 20 | N#Cc1c(-c2cccc(N)c2)cc(-c2ccccc2O)nc1N | 
> 50 | 1.4 | N#Cc1c(-c2cccc(NC(=O)CCCC(=O)O)c2)cc(-c2ccccc2O)nc1N | 
> 50 | > 20 | COc1ccccc1-c1cc(-c2cccc(NC(=O)C(O)CCC(=O)O)c2)c(C#N)c(N)n1 (stereo not drawn) | 
> 50 | 0.5 | N#Cc1c(-c2ccc(NC(=O)CCCC(=O)O)cc2)cc(-c2ccccc2O)nc1N | 
> 50 | 0.6 | N#Cc1c(-c2ccc(C(=O)NCCN3CCCCC3)cc2)cc(-c2ccccc2O)nc1N | 
> 50 | > 20 | Cc1c(-c2ccccc2O)nc(N)c(C#N)c1-c1cccc(NC(=O)C(O)CCC(=O)O)c1 (stereo not drawn) | 
8 | 1.5 | N#Cc1c(-c2cccc(NC(=O)C3CCC(=O)O3)c2)cc(-c2ccccc2O)nc1N (stereo not drawn) | IC50 [3]: 8 µM; IC50 [4]: 10 µM; IC50 [5]: > 20 µM; IC50 [6]: > 20 µM; ED50 [7]: > 30 mg/kg; IC50 [8]: 0.35 µM; ED50 [9]: 10 mg/kg; IC50 [10]: > 20 µM; IC50 [11]: 15 µM
> 50 | 1.4 | COCC(=O)Nc1cccc(-c2cc(-c3ccccc3O)nc(N)c2C#N)c1 | 
> 50 | 1.7 | N#Cc1c(-c2cccc(NC(=O)C(O)CCC(=O)O)c2)cc(-c2cc(F)ccc2O)nc1N (stereo not drawn) | 
20 | 0.9 | N#Cc1c(-c2cccc(NC(=O)C(O)CCC(=O)[O-])c2)cc(-c2ccccc2O)nc1N.[Na+] (stereo not drawn) | ED50 [7]: 18.7 mg/kg; ED50 [9]: 1.3 mg/kg
> 50 | > 20 | N#Cc1c(-c2cccc(NC(=O)C(O)CCC(=O)O)c2)cc(-c2ccccc2)nc1N (stereo not drawn) | 

Reference: ChEMBL document CHEMBL1136626, “Discovery of novel and selective IKK-beta serine-threonine protein kinase inhibitors. Part 1” (Bioorg Med Chem Lett, 2003)
